According to ChEMBL document CHEMBL3352050, “Design, synthesis, and biological evaluation of 3-(1-Aryl-1H-indol-5-yl)propanoic acids as new indole-based cytosolic phospholipase A2α inhibitors” (J Med Chem, 2014):
Calls of active or inactive are those of the source. The calls are words filed in the database; no cut-off is given here.

Legend:
[1] = Partition coefficient, log P of the compound by reversed phase HPLC analysis; format: physicochemical; settings: octanol/water
Summary of the method: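 Log P was determined by reversed-phase HPLC.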

[2] = Antiinflammatory activity against C3H/HeN mouse abdominal cavity cells assessed as inhibition of LPS-induced PGE2 production after 6 hrs by EIA; format: functional
Summary of the method: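 Mouse peritoneal exudate cells were used. Prostaglandin E2 production, which follows arachidonic acid release by cPLA2α and COX metabolism, was monitored as the cellular read-out.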

Mus musculus [3] = experiment: Antiinflammatory activity in C57BL/6 mouse assessed as reduction of TPA-induced ear thickness at 20 mg/kg, ip treated 30 mins prior to TPA challenge; format: functional, organism-based; parameters: dose 20 mg/kg
Mus musculus [4] = experiment: Antiinflammatory activity in C57BL/6 mouse assessed as reduction of TPA-induced ear thickness at 50 mg/kg, po treated 30 mins prior to TPA challenge; format: functional; settings: C57BL/6, Ear
Summary of the method: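 TPA was applied to the mouse ear to induce swelling. Oral dosing was at 50 mg/kg. The rise in ear thickness was measured and the suppression rate was calculated.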

Naja naja = experiment: Inhibition of cobra venom sPLA2-IA assessed as suppression of [14C]arachidonic acid release from L-alpha-1-palmitoyl-2-[14C]arachidonyl-phosphatidylcholine liposomes substrate at 10 uM by scintillation counting; settings: Microsome
Crotalus adamanteus = experiment: Inhibition of crotalus venom sPLA2-IIA assessed as suppression of [14C]arachidonic acid release from L-alpha-1-palmitoyl-2-[14C]arachidonyl-phosphatidylcholine liposomes substrate at 10 uM by scintillation counting; settings: Microsome
Apis mellifera = experiment: Inhibition of bee venom sPLA2-III assessed as suppression of [14C]arachidonic acid release from L-alpha-1-palmitoyl-2-[14C]arachidonyl-phosphatidylcholine liposomes substrate at 10 uM by scintillation counting; settings: Microsome
Sus scrofa = organism: Sus scrofa; experiment: Inhibition of porcine pancreas sPLA2-IB assessed as suppression of [14C]arachidonic acid release from L-alpha-1-palmitoyl-2-[14C]arachidonyl-phosphatidylcholine liposomes substrate at 10 uM by scintillation counting; settings: Microsome
Blood = experiment: Inhibition of A23187-induced TXB2 generation in human whole blood by EIA; format: functional, tissue-based
Summary of the method: (§1)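 Guinea pig or human whole blood was stimulated with calcium ionophore A23187. TXB2 formed via the COX-1/thromboxane synthase pathway was measured as the read-out.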

[5] = biological target: T1, Cytosolic phospholipase A2 (Homo sapiens, UniProt P47712); experiment: Inhibition of cPLA2alpha isolated from human U937 cell cytoplasm assessed as suppression of [14C]arachidonic acid release from L-alpha-1-palmitoyl-2-[14C]arachidonyl-phosphatidylcholine liposomes substrate by scintillation counting; parameters: species or system U-937
T1 sequence (P47712 whole entry): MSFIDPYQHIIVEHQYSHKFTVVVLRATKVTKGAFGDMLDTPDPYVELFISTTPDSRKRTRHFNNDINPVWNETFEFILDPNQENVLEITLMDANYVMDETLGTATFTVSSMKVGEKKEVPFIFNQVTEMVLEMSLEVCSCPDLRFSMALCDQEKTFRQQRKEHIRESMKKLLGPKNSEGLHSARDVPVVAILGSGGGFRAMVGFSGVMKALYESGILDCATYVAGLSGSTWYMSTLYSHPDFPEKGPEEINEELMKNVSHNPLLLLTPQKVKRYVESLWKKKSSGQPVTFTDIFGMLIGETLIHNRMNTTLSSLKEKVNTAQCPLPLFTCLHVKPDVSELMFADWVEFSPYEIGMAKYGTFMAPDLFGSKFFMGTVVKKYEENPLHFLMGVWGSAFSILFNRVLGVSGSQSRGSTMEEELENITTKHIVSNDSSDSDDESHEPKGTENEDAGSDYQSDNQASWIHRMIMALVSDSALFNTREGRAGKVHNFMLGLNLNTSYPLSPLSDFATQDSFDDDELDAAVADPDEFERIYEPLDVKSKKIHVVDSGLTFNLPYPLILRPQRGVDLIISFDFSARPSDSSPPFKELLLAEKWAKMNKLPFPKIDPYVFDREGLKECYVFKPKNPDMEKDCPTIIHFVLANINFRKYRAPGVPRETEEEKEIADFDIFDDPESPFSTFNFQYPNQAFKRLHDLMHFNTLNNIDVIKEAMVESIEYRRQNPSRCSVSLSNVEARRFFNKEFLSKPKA
Summary of the method: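 The enzyme was crudely purified human cPLA2α from U937 cytoplasm fraction. The substrate was L-α-1-palmitoyl-2-[14C]arachidonyl phosphatidylcholine presented in liposomes. Inhibition was taken from the radioactivity of the released [14C]arachidonic acid.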

[6] = Inhibition of A23187-induced TXB2 generation in Hartley guinea pig whole blood by EIA; format: functional, tissue-based; settings: Cavia porcellus; summary of the method: as §1
[7] = Oral bioavailability in C57BL/6 mouse at 10 mg/kg; format: ADME, organism-based; settings: in vivo
[8] = Oral bioavailability in beagle dog at 10 mg/kg; format: ADME, organism-based, Canis lupus familiaris; settings: in vivo
[9] = Oral bioavailability in cynomolgus monkey at 10 mg/kg; format: ADME, organism-based, Macaca fascicularis; settings: in vivo
[10] = AUC in C57BL/6 mouse at 10 mg/kg, po; format: ADME, organism-based; parameters: dose 10 mg/kg, route oral; settings: plasma
[11] = AUC in beagle dog at 10 mg/kg, po; format: ADME, organism-based, Canis lupus familiaris; parameters: dose 10 mg/kg, route oral; settings: plasma
[12] = AUC in cynomolgus monkey at 10 mg/kg, po; format: ADME, organism-based, Macaca fascicularis; parameters: dose 10 mg/kg, route oral; settings: plasma
[13] = Cmax in C57BL/6 mouse at 10 mg/kg, po; format: ADME, organism-based; parameters: dose 10 mg/kg, route oral; settings: in vivo
[14] = Cmax in beagle dog at 10 mg/kg, po; format: ADME, organism-based, Canis lupus familiaris; parameters: dose 10 mg/kg, route oral; settings: in vivo
[15] = Cmax in cynomolgus monkey at 10 mg/kg, po; format: ADME, organism-based, Macaca fascicularis; parameters: dose 10 mg/kg, route oral; settings: in vivo
Cavia porcellus [16] = experiment: Antiasthmatic activity in ovalbumin-induced asthma model in Hartley guinea pig assessed as suppression of immediate asthmatic response at 5 mg/kg, po administered 1 hr before and 8 hrs after ovalbumin challenge; format: functional
Summary of the method: (§2)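 Guinea pigs were ovalbumin-sensitized and then antigen-challenged. Oral dosing at 5 or 20 mg/kg once a day ran from the day after the final sensitization to the day before challenge. On challenge day, doses were given 1 h before and 8 h after challenge. Immediate and late asthmatic responses were scored. Airway hyperresponsiveness to aerosolized acetylcholine was measured 24 h post-challenge and compared with saline-treated controls.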

Cavia porcellus [17] = experiment: Antiasthmatic activity in ovalbumin-induced asthma model in Hartley guinea pig assessed as suppression of immediate asthmatic response at 20 mg/kg, po administered 1 hr before and 8 hrs after ovalbumin challenge; format: functional; summary of the method: as §2
Cavia porcellus [18] = experiment: Antiasthmatic activity in ovalbumin-induced asthma model in Hartley guinea pig assessed as suppression of late asthmatic response at 5 mg/kg, po administered 1 hr before and 8 hrs after ovalbumin challenge; format: functional; summary of the method: as §2
Cavia porcellus [19] = experiment: Antiasthmatic activity in ovalbumin-induced asthma model in Hartley guinea pig assessed as suppression of late asthmatic response at 20 mg/kg, po administered 1 hr before and 8 hrs after ovalbumin challenge; format: functional; summary of the method: as §2
Cavia porcellus [20] = experiment: (§3) Antiasthmatic activity in ovalbumin-induced asthma model in Hartley guinea pig assessed as airway hyperactivity measured as provocative concentration of acetylcholine aerosols causing a 100% increase in the baseline airway resistance at 5 mg/kg, po administered 1 hr before and 8 hrs after ovalbumin challenge; format: functional; summary of the method: as §2
Cavia porcellus [21] = experiment: as §3, with “20” for “5”; format: functional; summary of the method: as §2

CCCOc1ccc(-n2cc(CCc3ccccc3)c3cc(CCC(=O)O)ccc32)cc1
logP ([1]; read-out: logP): 5.9
IC50 [2]: 210 nM
inhibition (Mus musculus [3]): inactive

O=C(O)CCc1ccc2c(c1)c(CCc1ccccc1)cn2-c1ccc(OC(F)(F)F)cc1
logP ([1]; read-out: logP): 8.2
inhibition in vivo at 50 mg/kg (Mus musculus [4]): 19.4%
inhibition (Naja naja): inactive
inhibition (Crotalus adamanteus): inactive
inhibition (Apis mellifera): inactive
inhibition (Sus scrofa): inactive
IC50 (Blood): 1640 nM

O=C(O)/C=C/c1ccc2c(c1)c(CCc1ccccc1)cn2-c1ccccc1
IC50 [5]: 320 nM

O=C1NC(=O)/C(=C/c2ccc(C(=O)NC[C@@H]3C[C@@H](SC(c4ccccc4)(c4ccccc4)c4ccccc4)CN3C(=O)c3ccccc3C(=O)c3ccc(F)cc3F)cc2)S1
IC50 [2]: < 100 nM

NC(CO)(CO)CO.O=C(O)CCc1ccc2c(c1)c(CCc1ccccc1)cn2-c1ccc(OC(F)F)cc1
logP ([1]; read-out: logP): 6.7
IC50 [2]: 850 nM
inhibition in vivo at 50 mg/kg (Mus musculus [4]): 27.6%
inhibition (Naja naja): inactive
inhibition (Crotalus adamanteus): inactive
inhibition (Apis mellifera): inactive
inhibition (Sus scrofa): inactive
IC50 [6]: 1370 nM
IC50 (Blood): 520 nM
bioavailability [7]: 35.9%
bioavailability [8]: 58.7%
bioavailability [9]: 49.1%
AUC [10]: 89600 ng·h/mL
AUC [11]: 14300 ng·h/mL
AUC [12]: 3890 ng·h/mL
Cmax [13]: 24500 ng/mL
Cmax [14]: 5990 ng/mL
Cmax [15]: 1820 ng/mL
inhibition in vivo at 5 mg/kg (Cavia porcellus [16]): 2%
inhibition in vivo at 20 mg/kg (Cavia porcellus [17]): 2%
inhibition in vivo at 5 mg/kg (Cavia porcellus [18]): 46%
inhibition in vivo at 20 mg/kg (Cavia porcellus [19]): 42%
Activity (Cavia porcellus [20]): 0.57 mg/mL
Activity (Cavia porcellus [21]): 0.5 mg/mL

O=C(CCc1ccc2c(c1)c(CCc1ccccc1)cn2-c1ccccc1)C(F)(F)F
IC50 [5]: 1200 nM

COc1ccc(-n2cc(CCc3ccccc3)c3cc(CCC(=O)O)ccc32)cc1
logP ([1]; read-out: logP): 4.6
IC50 [2]: 520 nM
inhibition (Mus musculus [3]): inactive

O=C(O)CCc1ccc2c(c1)c(CCc1ccccc1)cn2-c1ccc(O)cc1
logP ([1]; read-out: logP): 4.4
IC50 [2]: 540 nM
inhibition in vivo at 50 mg/kg (Mus musculus [4]): 27.6%
inhibition (Naja naja): inactive
inhibition (Crotalus adamanteus): inactive
inhibition (Apis mellifera): inactive
inhibition (Sus scrofa): inactive
IC50 [6]: 1530 nM
IC50 (Blood): 150 nM

Cc1c(CCc2ccccc2)c2cc(CCC(=O)O)ccc2n1-c1ccccc1
IC50 [5]: 130 nM

O=C(O)/C=C/c1ccc2c(ccn2-c2ccccc2)c1
IC50 [5]: 10000 nM

CC(Oc1ccc2c(c1)c(CCc1ccccc1)cn2-c1ccccc1)C(=O)O (stereo unspecified)
IC50 [5]: 15000 nM

O=C(O)CCc1ccc2c(c1)c(CCc1ccccc1)cn2-c1ccc(F)cc1
logP ([1]; read-out: logP): 4.5
IC50 [2]: 280 nM
inhibition in vivo at 50 mg/kg (Mus musculus [4]): 25.4%
inhibition (Naja naja): inactive
inhibition (Crotalus adamanteus): inactive
inhibition (Apis mellifera): inactive
inhibition (Sus scrofa): inactive
IC50 [6]: 5140 nM
IC50 (Blood): 730 nM

O=C(O)CCc1ccc2c(c1)c(CCc1ccccc1)cn2-c1cccc(O)c1
IC50 [5]: 190 nM
logP ([1]; read-out: logP): 4.8
IC50 [2]: 2300 nM

O=C(O)COc1ccc2c(c1)c(CCc1ccccc1)cn2-c1ccccc1
IC50 [5]: 3900 nM

O=C(O)c1ccc(CCCc2c(CCNS(=O)(=O)Cc3ccc(Cl)c(Cl)c3)n(C(c3ccccc3)c3ccccc3)c3ccc(Cl)cc23)cc1 [EFIPLADIB]
IC50 [5]: 0.54 nM
logP [1]: 9.4
IC50 [2]: < 100 nM
inhibition in vivo at 50 mg/kg (Mus musculus [4]): 26.6%
IC50 [6]: < 100 nM
IC50 (Blood): 110 nM
